Legend:
[1] = Equilibrium constant measured by the pulse radiolysis at pH 7; assay type: ADME
In short: (§1)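 Pulse radiolysis on a 1.8 MV linac (ca. 3 Gy in 0.2 μs) of solutions at 21 °C in a 2-cm pathlength cell, buffered at pH 7 with 2 mM sodium phosphate. Dose was set by aerated 10 mM KSCN absorbance at 472 nm. The equilibrium constant K for ArNO₂/ArNO₂•⁻ versus benzylviologen came from radical ratios over various substrate concentrations. E(1) was derived from K relative to E(BV²⁺/BV•⁺).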

[2] = Ratio of cytotoxicity determined in air to that of cytotoxicity determined in N2 was measured under aerobic conditions to hypoxic conditions by the clonogenic assay against Chinese hamster ovary (subline AA8) cells; assay type: cell-based, Cricetulus griseus; details: subline AA8 (CHO-AA8)
In short: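 Clonogenic survival of plateau-phase AA8 cells in stirred suspension at 37 °C. Cells and drug were pre-gassed separately for 45 min with 5% CO₂ in air or in N₂, then mixed using a gas-purged syringe. Plating efficiency was sampled over up to 3 h. Drug levels were chosen to give similar killing rates under both gases. Ratio = CT₁₀(air)/CT₁₀(N₂), where CT₁₀ is concentration × time for 10% survival.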

[3] = Relative lipophilicity of the compound; assay type: physicochemical; details: octanol/water
[4] = Compound's one-electron reduction potential (E(1)) has been measured by radiolysis at pK1
In short: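 Calculated from E(1) measured at pH 7 using the paper's pH-dependence expression. Side-chain pKa values (pK2, pKr2) were assumed equal for all derivatives, and the acridine radical pKa was assumed 4.3 pH units above pK1.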

[5] = tested on: Nucleic Acid; test: Logarithm of association constant for binding to poly[d(A-T)], determined by ethidium displacement; assay type: nucleic-acid assay
In short: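 Ethidium displacement assay with poly[d(A-T)], giving log association constant. No quenching corrections were applied.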

[6] = Dissociation constant of the compound; assay type: physicochemical
[7] = Cytotoxicity was measured under aerobic conditions by the clonogenic assay against Chinese hamster ovary (subline AA8) cells; assay type: cell-based, Cricetulus griseus; parameters: unit not given here
In short: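 CHO AA8 cells were grown in alpha MEM with 10% FCS, then taken to unfed plateau phase in spinner flasks (1.0–1.3 × 10⁶ cells/mL). Cells were resuspended in 5% FCS medium, and cells and drug were pre-equilibrated separately for 45 min at 37 °C under flowing 5% CO₂ in air. Exposure was as stirred suspension for up to 3 h, with plating efficiency sampled over time. CT₁₀ is the concentration × time giving 10% survival.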

[8] = Compound''s one-electron reduction potential (E(1)) has been measured by radiolysis at pH 7; in short: as §1
[9] = Dissociation constant was determined; assay type: physicochemical

Row | Structure (SMILES) | K [1] | Rm [3] | E [4] | Log K [5] | pKa [6] | E [8] | Log Ke [5] | pKa [9] | selectivity ratio [2] | CT10 [7]
1 | CN(C)CCCNc1c2ccccc2nc2c(N(C)C)ccc([N+](=O)[O-])c12 | 5.3 M⁻¹ | -0.63 | -314 mV | 7.11 M-1 | 6.47 | -334 mV | – | – | 16 | 720
2 | CN(C)CCCNc1c2ccccc2nc2c(F)ccc([N+](=O)[O-])c12 | 2.4 M⁻¹ | -0.46 | -277 mV | 6.15 M-1 | 5.41 | -354 mV | – | – | 5.3 | 2
3 | CN(C)CCCNc1c2ccccc2nc2c(N(CCO)CCO)ccc([N+](=O)[O-])c12 | – | -0.74 | – | – | 6.53 | – | 6.73 M-1 | – | 6 | 540
4 | CN(C)CCCNc1c2ccccc2nc2cccc([N+](=O)[O-])c12 [NITRACRINE] | 18 M⁻¹ | -0.85 | -270 mV | 6.92 M-1 | 6.21 | -303 mV | – | – | 9.9 | 0.47
5 | COC(=O)c1ccc([N+](=O)[O-])c2c(NCCCN(C)C)c3ccccc3nc12 | 175 M⁻¹ | – | -164 mV | 6.06 M-1 | – | -244 mV | – | 5.35 | 0.32 | 8
6 | CC(=O)OCCN(CCOC(C)=O)c1ccc([N+](=O)[O-])c2c(NCCCN(C)C)c3ccccc3nc12 | 11.7 M⁻¹ | -0.29 | -280 mV | 6.5 M-1 | 6.2 | -314 mV | – | – | 11.5 | 575

Continued, in another order:

Row | K [1] | Rm [3] | E [4] | Log K [5] | pKa [6] | E [8] | Log Ke [5] | pKa [9] | Structure (SMILES) | selectivity ratio [2] | CT10 [7]
7 | 8.8 M⁻¹ | -0.76 | -292 mV | 7.23 M-1 | 6.29 | -321 mV | – | – | Cc1ccc([N+](=O)[O-])c2c(NCCCN(C)C)c3ccccc3nc12 | 10 | 2
8 | 7 M⁻¹ | -0.25 | -225 mV | 5.95 M-1 | 5 | -325 mV | – | – | CN(C)CCCNc1c2ccccc2nc2c(Cl)ccc([N+](=O)[O-])c12 | 13.6 | 0.68
9 | 1.9 M⁻¹ | -0.88 | -346 mV | 6.76 M-1 | 6.61 | -361 mV | – | – | COc1ccc([N+](=O)[O-])c2c(NCCCN(C)C)c3ccccc3nc12 | 16 | 22

— ChEMBL document CHEMBL1124328, “Hypoxia-selective antitumor agents. 1. Relationships between structure, redox properties and hypoxia-selective cytotoxicity for 4-substituted derivatives of nitracrine” (J Med Chem, 1989)
